For one data set, the system named is effects of cocaine. The conditions noted are these: cited from earlier work.
A further data set deals with sigma receptors. The following applies: cited from earlier work.
The next data set deals with sigma-2 receptors. The conditions noted are these: sigma-1 and sigma-2 in the nanomolar and subnanomolar range; cited from earlier work.
Data set [1] relates to cocaine induced behaviors. The conditions noted are these: cited from earlier work.
Data set [2] in a line: stability of stock solutions. In kind it is physicochemical.
Data set [3] is described as follows: pilot intravenous pharmacokinetic study in rats. In kind it is in vivo. The conditions noted are these: male, Sprague-Dawley, rat, plasma, 5 mg/kg. Put shortly: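 Six male Sprague-Dawley rats (180–200 g) with right jugular vein cannulas, fasted 12 h before and 4 h after dosing. Single 5 mg/kg i.v. bolus in saline (0.2 µm filtered) via cannula, flushed with heparinized saline. Plasma from centrifuged blood (10,000 × g, 20 min, 4 °C) held at −20 °C. Chloroform extraction with aripiprazole internal standard. HILIC UPLC/MS in SIR mode (m/z 390; IS 448). Mean ± SD, n = 6.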

A further data set has as its system sigma-1 receptors. The following applies: sigma-1 and sigma-2 in the nanomolar and subnanomolar range; cited from earlier work.
The nature of data set [4]: stability of CM156 in rat plasma QC samples under various storage conditions. In kind it is in vitro ADME. The conditions noted are these: for stability in rat plasma: 10, 400 and 3000 ng/mL. In outline:
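Blank rat plasma was spiked to QC levels of 10, 400 and 3000 ng/mL, six replicates each. Conditions were three freeze–thaw cycles (−20 °C 24 h, thaw at room temperature, refreeze 12–24 h), room temperature for 12 h, −20 °C for 1 month, and autosampler reinjection after 24 h at 25 °C. Samples were chloroform-extracted with aripiprazole internal standard, analysed by UPLC/MS, and compared with fresh QCs.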

Where [5] appears, read: rat plasma, long term for 30 days (−20 °C), spiked 10 ng/mL.
[6] abbreviates: rat plasma, long term for 30 days (−20 °C), spiked 400 ng/mL.
Where [7] appears, read: rat plasma, short term for 12 h (25 °C), spiked 10 ng/mL.
Where [8] appears, read: rat plasma, short term for 12 h (25 °C), spiked 400 ng/mL.
[9] abbreviates: rat plasma, three freeze thaw cycles, spiked 400 ng/mL.
Where [10] appears, read: rat plasma, three freeze thaw cycles, spiked 3000 ng/mL.
[11] abbreviates: reconstituted samples, auto sampler for 24 h (25 °C), spiked 10 ng/mL.
[12] abbreviates: reconstituted samples, auto sampler for 24 h (25 °C), spiked 400 ng/mL.
Where [13] appears, read: reconstituted samples, auto sampler for 24 h (25 °C), spiked 3000 ng/mL.

`CN(CCc1ccc(Cl)c(Cl)c1)CCN1CCCC1` [BD 1008]: in the data set with effects of cocaine, the convulsions of cocaine entry is reported as “attenuation”, the “locomotor stimulant effects of cocaine” value is listed as “blockade” and the “rewarding effects of cocaine” value is “attenuation”.
With `COC(=O)[C@H]1[C@@H](OC(=O)c2ccccc2)C[C@@H]2CC[C@H]1N2C` [cocaine], the “affinity for sigma receptors” value in the data set with sigma receptors is on record as “about 2 µm”.
As a reminder, the AUC(0-inf) is total exposure, with the tail of the curve extrapolated. Higher therefore signals high exposure. The term Cmax denotes the highest concentration seen after dosing. Usually MRT stands for a mean duration of stay, worked out from the concentration-time curve. Usually Vd stands for the apparent volume that relates the amount in the body to the concentration in plasma or blood. A high value points to wide distribution into tissue. Usually clearance stands for the volume of plasma or blood freed of the substance per unit of time. A word on the half-life: it is the time needed for the level to fall by half in the phase considered. Read a low half-life as rapid decline. With `S=c1sc2ccccc2n1CCCCN1CCN(C2CCCCC2)CC1` [CM156, 3-(4-(4-cyclohexylpiperazin-1-yl)butyl)benzo[d]thiazole-2(3H)-thione], the “affinity for sigma-2 receptors” value in the data set on sigma-2 receptors was “high affinity”. The “cocaine induced place conditioning behaviors” value in data set [1] is on record as “significantly attenuate”. In addition, the “expression of cocaine induced behavioral sensitization” value in data set [1] is on record as “significantly attenuate”. Also, in data set [2] (one week at −20 °C), the stock solution stability result is on record as “stable”. For the same molecule, the “time stock solution is stable” value in data set [2] (room temperature) is on record as “at least 6 h”. Moreover, the area under the curve AUC(0-inf) in data set [3] was 802 ng·h/mL. Also, the maximum concentration (Cmax) in data set [3] was 1300 ± 200 ng/mL. The MRT in data set [3] was 1.5 h. The Vd in data set [3] stood at 9.6 ± 1.4 L/kg. Moreover, the clearance in data set [3] is 103 mL/min/kg. The half-life in data set [3] (Elimination half-life (t1/2), rats, single intravenous dose of 5 mg/kg, n = 6, mean ± SD) is 1.1 ± 0.4 h. The “affinity for sigma-1 receptors” value with sigma-1 receptors is on record as “high affinity”. In addition, the “stability in rat plasma” value in data set [4] (during three freeze/thaw cycles), in data set [4] (stored at room temperature for 12 h) and in data set [4] (stored at −20 °C for 1 month) was “stable” throughout. The Measured concentration turned out to be 11.2 ± 0.9 ng/mL in data set [4] (setting [5]); 394.8 ± 17.8 ng/mL in data set [4] (setting [6]); 2879.4 ± 243.1 ng/mL in data set [4] (rat plasma, long term for 30 days (−20 °C), spiked 3000 ng/mL); 8.6 ± 0.7 ng/mL in data set [4] (setting [7]); 403.6 ± 9.2 ng/mL in data set [4] (setting [8]); 2879.4 ± 145.2 ng/mL in data set [4] (rat plasma, short term for 12 h (25 °C), spiked 3000 ng/mL). Also, the Measured concentration in data set [4] (rat plasma, three freeze thaw cycles, spiked 10 ng/mL) is on record as 9.2 ± 1.1 ng/mL; in data set [4] (setting [9]), 406.4 ± 8.8 ng/mL; in data set [4] (setting [10]) it was 2879.4 ± 209.8 ng/mL; in data set [4] (setting [11]), 10.0 ± 0.2 ng/mL; in data set [4] (setting [12]), 404.4 ± 4.7 ng/mL; in data set [4] (setting [13]), 2901.1 ± 59.2 ng/mL. Besides, the “RE (relative error)” value in data set [4] (setting [5]) is 12.8%; in data set [4] (setting [6]), −1.3%; in data set [4] (setting [7]) it was −12.3%; in data set [4] (setting [8]), 2.3%; in data set [4] (setting [9]), 1.6%; in data set [4] (setting [10]) it was −4.0%. The “RE (relative error)” value was 2.2% in data set [4] (setting [11]), 1.1% in data set [4] (setting [12]) and −3.3% in data set [4] (setting [13]). Further, in data set [4] (stored for 24 h in the autosampler at 25 °C), the “stability in reconstituted samples” value was “stable”.

The record behind these values is publication PMC3992999 (Journal of chromatography. B, Analytical technologies in …, 2011).
